Data published in ChEMBL document CHEMBL1140068, “Computer based design, synthesis and biological evaluation of novel indole derivatives as HCV NS3-4A serine protease inhibitors” (Bioorg Med Chem, 2008).
Converted amounts (≈) assume the structure as drawn.

How the values were obtained:
[1] = Inhibition of HCV NS3 protease; design: species or system Hepacivirus hominis
Method in brief: (§1)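 Competitive displacement binding assay against HCV NS3-4A protease using the fluorogenic peptide substrate Ac-Asp-Glu-Asp(EDANS)-Glu-Glu-Abu-ψ. Fluorescence intensity was read, and percent inhibition was calculated from it.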

[2] = system: Hepacivirus hominis; assay: Inhibition of HCV NS3 protease at 10 ug/ml; method in brief: as §1
[3] = system: Hepacivirus hominis; assay: Inhibition of HCV NS3 protease at 100 ug/ml; method in brief: as §1
[4] = system: Hepacivirus hominis; assay: Inhibition of HCV NS3 protease at 50 ug/ml; method in brief: as §1

SMILES | IC50 [1] [µg/mL] | inhibition [2] [%] | inhibition [3] [%] | inhibition [4] [%]
O=C(CCC(=O)N[C@@H](Cc1ccc(O)cc1)C(=O)O)CC(c1ccc(C(F)(F)F)cc1)c1c[nH]c2ccc(Br)cc12 (stereo partly specified) | 39.2 (≈ 62.1 µM) | 19.1 | 82.9 | 54
COc1ccc([C@@H](CC(=O)CCC(=O)N[C@@H](Cc2ccccc2)C(=O)O)c2c[nH]c3ccc(OC)cc23)cc1 | 36.5 (≈ 69 µM) |  |  | 
COc1ccc2[nH]cc(C(CC(=O)CCC(=O)N[C@@H](Cc3c[nH]c4ccccc34)C(=O)O)c3ccc(C(F)(F)F)cc3)c2c1 (mixture of isomers) | 47.9 |  | 76.9 | 51.2
COc1ccc(C(CC(=O)CCC(=O)N[C@@H](Cc2c[nH]c3ccccc23)C(=O)O)c2c[nH]c3ccc(OC)cc23)cc1 (mixture of isomers) | 44.8 |  | 67.4 | 54.4
COc1ccc(C(CC(=O)CCC(=O)N[C@@H](Cc2ccc(O)cc2)C(=O)O)c2c[nH]c3ccc(OC)cc23)cc1 (mixture of isomers) | 27.2 | 29.6 | 78.8 | 69.9
COc1ccc(C(CC(=O)CCC(=O)N[C@@H](Cc2ccccc2)C(=O)O)c2c[nH]c3ccc(OC)cc23)cc1 (mixture of isomers) | 15 | 43.7 | 85.7 | 84.4
COc1ccc2[nH]cc(C(CC(=O)CCC(=O)N[C@@H](Cc3ccccc3)C(=O)O)c3ccc(C(F)(F)F)cc3)c2c1 (mixture of isomers) | 13 | 48.5 | 84.9 | 67.2
COc1ccc2[nH]cc(C(CC(=O)CCC(=O)N[C@@H](Cc3ccc(O)cc3)C(=O)O)c3ccc(C(F)(F)F)cc3)c2c1 (mixture of isomers) | 39 | 35.2 | 84.3 | 57.1
COc1ccc(C(CC(=O)CCC(=O)N[C@@H](Cc2c[nH]c3ccccc23)C(=O)O)c2c[nH]c3ccc(Br)cc23)cc1 (mixture of isomers) | 44.1 |  | 72.6 | 54.8
COc1ccc2[nH]cc(C(CC(=O)CCC(=O)N[C@@H](Cc3c[nH]cn3)C(=O)O)c3ccc(C(F)(F)F)cc3)c2c1 (mixture of isomers) | 30.5 | 23.5 | 77.6 | 62.5
COc1ccc(C(CC(=O)CCC(=O)N[C@@H](Cc2ccc(O)cc2)C(=O)O)c2c[nH]c3ccc(Br)cc23)cc1 (mixture of isomers) | 63.3 |  | 68.7 | 41.5
COc1ccc(C(CC(=O)CCC(=O)N[C@@H](Cc2c[nH]cn2)C(=O)O)c2c[nH]c3ccc(OC)cc23)cc1 (mixture of isomers) | 31 | 22.4 | 75.7 | 59.2
